Results reported in paper PMC3529830 (Chemistry & biology, 2012).

Tests used:
[1] = 5 consecutive days of treatment; ref Demo et al., 2007; cited from earlier work
[2] = Host toxicity in P. berghei infected mice during treatment; details: daily I.V. doses, scruffy coat, significant weight loss
[3] = test system: non-confluent human foreskin fibroblast (HFF) cells; assay: HFF cell toxicity assay; type: cell-based; details: read-out: EC50, host cell killing
[4] = test system: P. falciparum gametocytes; assay: P. falciparum gametocyte viability assay; type: cell-based, Plasmodium falciparum; details: 24 hr treatment
[5] = test system: P. berghei; assay: P. berghei mouse model of malaria, parasitemia; type: in vivo, Plasmodium berghei in Balb/c mice; details: tolerated dose, I.V. daily for 3 consecutive days
[6] = target: putative β5 subunit of P. falciparum proteasome (Plasmodium falciparum, UniProt Q8IJT1); assay: Proteasome activity in intact inhibitor-treated trophozoites by MV151 labeling; type: cell-based
Summary of the method: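 P. falciparum culture at ~15% parasitemia; intact trophozoites exposed 1 hr to a range of inhibitor concentrations, then pelleted and washed 3× in fresh medium. Hypotonic lysis (50 mM Tris pH 7.4, 5 mM MgCl2, 1 mM DTT) on ice 1 hr. ≥2 μg lysate labeled with 2 μM MV151, 37°C 1 hr. Run on 12% SDS-PAGE, TAMRA fluorescence scan. Band intensity expressed as % of DMSO; curve fit to IC50; 3 independent experiments.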

[7] = test system: P. falciparum proteasome; assay: Recovery of P. falciparum proteasome activity after inhibitor washout; type: cell-based, Plasmodium falciparum
[8] = test system: P. falciparum; assay: P. falciparum replication assay; type: cell-based; details: Plasmodium falciparum, read-out: EC50, parasite replication
[9] = rat P. berghei model; ref Gantt et al., 1998; cited from earlier work
[10] = test system: A549 cells; details: 1 μM; ref Czesny et al., 2009; cited from earlier work
[11] = test system: NIH3T3 cells; details: 1 μM; ref Czesny et al., 2009; cited from earlier work
[12] = test system: P. falciparum; details: 1 μM; ref Czesny et al., 2009; cited from earlier work

For CC(C)C[C@H](NC(=O)[C@H](CCc1ccccc1)NC(=O)CN1CCOCC1)C(=O)N[C@@H](Cc1ccccc1)C(=O)N[C@@H](CC(C)C)C(=O)[C@@]1(C)CO1 [carfilzomib, Carfilzomib], the maximum tolerable dose [1] is given as 2 mg/kg, the “dose at which mice started to develop signs of compound toxicity” value [2] is given as 1 mg/kg and the EC50 [3] is given as 0.492 µM. The activity against gametocytes [4] was “effective towards gametocytes”, the “effect on parasite burden” value [5] was “only a very minor effect on parasite burden at day 3” and the IC50 [6] was 0.025 µM. For the same compound, the “inhibitor exposure necessary to prevent recovery of proteasome activity” value ([7]; 100 nM dose, activity determined 10 hr after washout) was “at least 6 hr”, the “recovery of proteasome activity after washout” value ([7]; 1 μM, 1 hr treatment, 47 hrs after compound washout) was “substantial recovery of proteasome activity” and the “time to recovery of proteasome activity after inhibitor removal” value ([7]; 1 hr treatment of trophozoites, washout, depending on the dose) was at most 24 h. The EC50 [8] was 0.0288 µM.
In the case of CC(=O)N[C@@H](CSC(=O)[C@]1([C@@H](O)C(C)C)NC(=O)[C@H](C)[C@@H]1O)C(=O)O [lactacystin, Lactacystin], the host toxicity [9] is given as “significant host toxicity”.
For CC[C@H](C)[C@H](NC(=O)[C@H]([C@@H](C)CC)N(C)C(C)=O)C(=O)N[C@H](C(=O)N[C@@H](CC(C)C)C(=O)[C@@]1(C)CO1)[C@@H](C)O [epoxomicin], the decrease in viability [10] is given as 20%, the decrease in viability [11] is given as 20% and the “effect on P. falciparum replication” value [12] is given as “completely blocking”.
